Experimental data taken from ChEMBL document CHEMBL4145680, “Tau-Centric Multitarget Approach for Alzheimer's Disease: Development of First-in-Class Dual Glycogen Synthase Kinase 3β and Tau-Aggregation Inhibitors” (J Med Chem, 2018).
The source made the active and inactive calls.

Experiments:
[1] = target: T1, Glycogen synthase kinase-3 beta (Homo sapiens, UniProt P49841); assay: Inhibition of GSK3beta (unknown origin) pre-incubated for 30 mins followed by ULight-GS (Ser641/pSer657) peptide substrate addition and measured after 1 hr by TR-FRET assay
Target sequence in this assay (P49841 whole entry): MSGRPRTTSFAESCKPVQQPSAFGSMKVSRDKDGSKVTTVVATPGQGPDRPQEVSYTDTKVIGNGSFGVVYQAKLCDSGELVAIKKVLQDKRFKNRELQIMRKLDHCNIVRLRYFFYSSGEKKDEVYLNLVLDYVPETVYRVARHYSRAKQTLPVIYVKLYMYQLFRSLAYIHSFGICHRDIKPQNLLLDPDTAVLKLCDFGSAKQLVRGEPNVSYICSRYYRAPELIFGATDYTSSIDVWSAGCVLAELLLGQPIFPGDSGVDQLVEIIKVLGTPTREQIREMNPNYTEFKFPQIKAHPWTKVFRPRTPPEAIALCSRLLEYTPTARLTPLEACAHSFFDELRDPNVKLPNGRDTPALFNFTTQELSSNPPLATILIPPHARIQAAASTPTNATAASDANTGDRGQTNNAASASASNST

[2] = target: Microtubule-associated protein tau (Homo sapiens) (UniProt P10636); assay: Inhibition of heparin-induced full-length 2N4R tau self aggregation (unknown origin) assessed as induction of delay in aggregation at 10 uM by ThT fluorescence assay based RT-QuIC analysis
Chain of Microtubule-associated protein tau (Homo sapiens) (P10636 whole entry): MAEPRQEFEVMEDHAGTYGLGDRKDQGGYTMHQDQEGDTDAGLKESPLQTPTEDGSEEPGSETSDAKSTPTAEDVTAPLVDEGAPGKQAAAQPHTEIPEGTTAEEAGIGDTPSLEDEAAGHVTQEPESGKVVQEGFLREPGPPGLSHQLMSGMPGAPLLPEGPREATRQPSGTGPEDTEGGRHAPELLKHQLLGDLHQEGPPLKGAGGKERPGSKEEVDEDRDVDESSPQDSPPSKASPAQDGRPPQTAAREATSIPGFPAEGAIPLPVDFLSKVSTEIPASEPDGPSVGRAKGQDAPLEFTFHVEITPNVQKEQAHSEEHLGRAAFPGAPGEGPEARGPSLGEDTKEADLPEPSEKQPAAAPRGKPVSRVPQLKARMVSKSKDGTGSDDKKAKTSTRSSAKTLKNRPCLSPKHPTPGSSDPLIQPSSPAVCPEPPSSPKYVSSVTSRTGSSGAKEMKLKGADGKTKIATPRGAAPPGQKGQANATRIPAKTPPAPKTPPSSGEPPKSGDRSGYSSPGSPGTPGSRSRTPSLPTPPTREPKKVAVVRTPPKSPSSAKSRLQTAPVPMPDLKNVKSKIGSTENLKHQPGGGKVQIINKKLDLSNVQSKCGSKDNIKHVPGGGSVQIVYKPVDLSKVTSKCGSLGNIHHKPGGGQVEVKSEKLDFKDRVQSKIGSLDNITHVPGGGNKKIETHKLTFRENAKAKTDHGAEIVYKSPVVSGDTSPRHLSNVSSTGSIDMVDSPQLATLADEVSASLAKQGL
Outline: (§1)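 Full-length 2N4R tau 20 µM with heparin 0.02 mg/mL, 0.5 mM DTT and 10 µM ThT in PBS, ±10 µM compound; 1% DMSO control. Cycled 1 min shaking at 600 rpm and 1 min rest at 42 °C. ThT read every 2 min (ex 450, em 480 nm).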

[3] = tested on: Cerebellar granule neurone; assay: Neurotoxicity in rat primary cerebellar granule neurons assessed as reduction in cell viability at 5 to 25 uM incubated for 24 hrs by MTT assay; format: toxicity
Outline: (§2)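 Cerebellar granule neurons from 7-day-old rat pups, plated on poly-L-lysine at 3 × 10^5 cells/well in BME with FBS and 25 mM KCl. Cytosine arabinoside 10 µM added at 16 h. At 7 days in vitro, switched to serum-free BME with 25 mM KCl and treated 24 h at 0, 5, 25 or 50 µM. MTT 0.1 mg/mL for 20 min at 37 °C, A570. Mean ± SE of ≥3 experiments in triplicate, as % of control.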

[4] = target: Casein kinase I isoform delta (Homo sapiens) (UniProt P48730); assay: Inhibition of human recombinant CK1delta at 10 uM incubated for 60 mins by Kinase-Glo assay
Chain of Casein kinase I isoform delta (Homo sapiens) (P48730 whole entry, looked up, canonical isoform): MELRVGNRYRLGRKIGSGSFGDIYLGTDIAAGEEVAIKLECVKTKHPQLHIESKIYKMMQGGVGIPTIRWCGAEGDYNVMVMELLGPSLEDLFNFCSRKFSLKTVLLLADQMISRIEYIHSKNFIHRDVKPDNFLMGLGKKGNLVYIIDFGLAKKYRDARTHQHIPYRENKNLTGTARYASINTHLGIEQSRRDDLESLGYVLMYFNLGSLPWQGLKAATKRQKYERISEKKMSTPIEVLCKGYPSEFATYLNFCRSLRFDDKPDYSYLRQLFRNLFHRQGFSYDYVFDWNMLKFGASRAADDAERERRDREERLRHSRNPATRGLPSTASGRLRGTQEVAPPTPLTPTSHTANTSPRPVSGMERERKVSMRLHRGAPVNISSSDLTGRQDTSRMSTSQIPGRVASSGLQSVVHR
Outline: (§3)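 Human recombinant CK1δ or CK1ε, 16 ng, in 50 mM HEPES pH 7.5 with 10 mM MgCl2, 1 mM EGTA and Brij-35. Substrate 0.1% casein with 4 µM ATP; compound diluted to 10 µM before addition, DMSO ≤1%. Incubated 60 min at 30 °C, then Kinase-Glo luminescence read. Inhibition relative to no-inhibitor activity; mean of two experiments.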

[5] = Permeability in pH 7.4 PBS incubated for 2.5 hrs by PAMPA-BBB assay; format: ADME; settings: read-out: permeability
Outline: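 PAMPA-BBB: donor filter coated with porcine brain lipid in dodecane (20 mg/mL). Compounds in PBS pH 7.4/EtOH 70:30, acceptor filled with the same. Sandwich incubated 2.5 h at 25 °C, then donor and acceptor concentrations measured by UV at 3–5 wavelengths, 3 wells, two runs. Ten reference drugs included for validation.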

[6] = Inhibition of tau K18 fragment peptide aggregation assessed as induction of delay in […] self aggregation at 1 to 10 uM measured every 15 mins by ThT fluorescence assay based RT-QuIC analysis
Outline: (§4)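 Tau K18 21 µM with heparin 0.015 mg/mL, 0.1 mM DTT and 10 µM ThT in PBS, with compound at 1, 5 or 10 µM or 1% DMSO; triplicate. Cycled 1 min shaking at 300 rpm and 14 min rest at 37 °C. ThT read every 15 min (ex 450, em 480 nm). Inhibition from mean plateau fluorescence.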

[7] = tested on: Cerebellar granule neurone; assay: Neurotoxicity in rat primary cerebellar granule neurons assessed as reduction in cell viability at 50 uM incubated for 24 hrs by MTT assay; format: toxicity; outline: as §2
[8] = target: Microtubule-associated protein tau (Homo sapiens) (UniProt P10636); assay: Inhibition of heparin-induced full-length 2N4R tau self aggregation (unknown origin) assessed as reduction in formed aggregates level at 10 uM by ThT fluorescence assay based RT-QuIC analysis; outline: as §1
[9] = target: CDC7/DBF4 (Cell division cycle 7-related protein kinase/Activator of S phase kinase) (Homo sapiens) (UniProt Q9UBU7+O00311); assay: Inhibition of CDC7/Dbf4 (unknown origin) at 10 uM incubated for 60 mins by Kinase-Glo assay; format: protein-complex assay; settings: in the assay text read “ADP-Glo assay” for “Kinase-Glo assay”
Chain of CDC7/DBF4 (Cell division cycle 7-related protein kinase/Activator of S phase kinase) (Homo sapiens) (O00311 whole entry, looked up): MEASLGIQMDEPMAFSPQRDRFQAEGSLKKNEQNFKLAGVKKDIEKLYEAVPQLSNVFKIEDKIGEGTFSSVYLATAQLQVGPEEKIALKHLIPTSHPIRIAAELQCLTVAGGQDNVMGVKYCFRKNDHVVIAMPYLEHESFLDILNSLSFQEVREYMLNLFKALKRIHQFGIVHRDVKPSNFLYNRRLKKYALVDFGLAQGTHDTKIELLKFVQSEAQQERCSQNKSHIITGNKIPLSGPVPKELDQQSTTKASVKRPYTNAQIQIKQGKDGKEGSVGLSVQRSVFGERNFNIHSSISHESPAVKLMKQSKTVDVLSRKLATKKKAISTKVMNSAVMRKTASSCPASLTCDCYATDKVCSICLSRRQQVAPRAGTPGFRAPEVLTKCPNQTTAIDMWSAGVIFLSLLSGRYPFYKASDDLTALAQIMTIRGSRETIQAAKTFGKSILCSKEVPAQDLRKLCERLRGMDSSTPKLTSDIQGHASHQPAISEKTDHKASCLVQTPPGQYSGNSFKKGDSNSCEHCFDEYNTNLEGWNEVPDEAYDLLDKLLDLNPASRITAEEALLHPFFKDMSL
Chain of CDC7/DBF4 (Cell division cycle 7-related protein kinase/Activator of S phase kinase) (Homo sapiens) (Q9UBU7 whole entry, looked up): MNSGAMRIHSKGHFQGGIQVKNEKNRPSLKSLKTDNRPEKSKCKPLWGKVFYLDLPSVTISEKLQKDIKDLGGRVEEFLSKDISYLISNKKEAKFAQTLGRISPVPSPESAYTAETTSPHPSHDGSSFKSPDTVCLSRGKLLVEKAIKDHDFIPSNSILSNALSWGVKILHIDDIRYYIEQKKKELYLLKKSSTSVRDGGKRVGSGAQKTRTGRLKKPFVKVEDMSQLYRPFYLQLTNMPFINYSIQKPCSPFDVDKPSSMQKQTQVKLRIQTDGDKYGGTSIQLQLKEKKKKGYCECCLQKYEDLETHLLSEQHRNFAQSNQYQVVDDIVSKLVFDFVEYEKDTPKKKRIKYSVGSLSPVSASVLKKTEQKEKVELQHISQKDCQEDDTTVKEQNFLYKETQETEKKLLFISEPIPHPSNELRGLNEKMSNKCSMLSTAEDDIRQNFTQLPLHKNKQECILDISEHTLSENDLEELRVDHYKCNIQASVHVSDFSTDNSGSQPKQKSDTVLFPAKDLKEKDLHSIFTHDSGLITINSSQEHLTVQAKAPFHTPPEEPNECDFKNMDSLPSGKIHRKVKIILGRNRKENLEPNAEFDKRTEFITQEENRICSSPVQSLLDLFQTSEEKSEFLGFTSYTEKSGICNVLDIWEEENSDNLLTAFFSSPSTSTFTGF
Outline: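 CDC7/DBF4 enzyme, 25 ng/well, with 10 µM ATP (final) and PDKtide substrate. Incubated 60 min at room temperature. ADP-Glo reagent added for 40 min, then detection reagent for 30 min, and luminescence read. Inhibition calculated relative to the no-inhibitor maximum.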

[10] = target: Casein kinase I isoform epsilon (Homo sapiens) (UniProt P49674); assay: Inhibition of human recombinant CK1epsilon at 10 uM incubated for 60 mins by Kinase-Glo assay; outline: as §3
Chain of Casein kinase I isoform epsilon (Homo sapiens) (P49674 whole entry, looked up, canonical isoform): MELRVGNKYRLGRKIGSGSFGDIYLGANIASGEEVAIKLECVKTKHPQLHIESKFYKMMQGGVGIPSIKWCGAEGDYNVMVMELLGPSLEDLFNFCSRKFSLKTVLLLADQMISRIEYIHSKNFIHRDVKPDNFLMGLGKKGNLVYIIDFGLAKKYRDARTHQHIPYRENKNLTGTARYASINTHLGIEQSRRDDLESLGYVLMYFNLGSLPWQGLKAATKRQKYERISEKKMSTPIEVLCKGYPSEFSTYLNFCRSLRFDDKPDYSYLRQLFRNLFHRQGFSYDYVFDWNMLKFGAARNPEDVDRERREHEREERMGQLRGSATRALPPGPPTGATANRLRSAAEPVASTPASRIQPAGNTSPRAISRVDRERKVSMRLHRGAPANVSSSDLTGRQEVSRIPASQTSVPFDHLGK

[11] = target: T1, Glycogen synthase kinase-3 beta; assay: Inhibition of GSK3beta (unknown origin) using GS-2 peptide substrate incubated for 30 mins by kinase-Glo luminescent assay
Outline: (§5)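 Human recombinant GSK-3β, 20 ng, in 50 mM HEPES pH 7.5 with 1 mM EDTA, 1 mM EGTA and Mg acetate. Incubated 30 min at 30 °C, then Kinase-Glo luminescence read after 10 min. Activity scaled between no-inhibitor and full-inhibition reference controls.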
Target sequence in this assay (P49841 whole entry): as the sequence (P49841 whole entry) above

[12] = Inhibition of tau K18 fragment peptide aggregation assessed as reduction in […] self aggregation at 1 to 10 uM measured every 15 mins by ThT fluorescence assay based RT-QuIC analysis; outline: as §4
[13] = Inhibition of AcPHF6 peptide aggregation in pH 7.4 phosphate buffer at 10 uM by atomic force microscopy
Outline: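 AcPHF6 500 µM in water diluted to 50 µM in 50 mM phosphate pH 7.4, ±10 µM compound, no ThT. Incubated 80 min at 25 °C with 10 s shaking at 400 rpm each minute. Ultrafiltered (30 kDa cut-off), buffer exchanged to water, and the retained high-MW fraction adsorbed on mica. Imaged by PeakForce tapping-mode AFM.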

[14] = target: T1, Glycogen synthase kinase-3 beta; assay: Inhibition of GSK3beta (unknown origin) at 10 uM using GS-2 peptide substrate incubated for 30 mins by kinase-Glo luminescent assay
Outline: as §5, with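 “acetate. Substrate prephosphorylated GS-2 peptide 25 µM with 1 µM ATP; DMSO ≤1%.” for “acetate.”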
Target sequence in this assay (P49841 whole entry, looked up): as the sequence (P49841 whole entry) above

[15] = target: T1, Glycogen synthase kinase-3 beta; assay: Inhibition of GSK3beta (unknown origin) at 10 uM
Outline: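 Human recombinant GSK-3β (20 ng) with 25 µM GS-2 prephosphorylated peptide and 1 µM ATP in 50 mM HEPES pH 7.5, 1 mM EDTA, 1 mM EGTA, Mg acetate. DMSO at most 1%. 30 min at 30 °C; reaction stopped with Kinase-Glo, luminescence read after 10 min. Activity scaled between no inhibitor and full inhibition by a reference inhibitor.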
Target sequence in this assay (P49841 whole entry, looked up): as the sequence (P49841 whole entry) above

[16] = Hepatotoxicity in human HepG2 cells assessed as reduction in cell viability at 5 to 50 uM incubated for 24 hrs by MTT assay; format: toxicity, cell-based; settings: hepg2, 24 h
Outline: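 HepG2 cells grown in DMEM with 10% FBS at 37 °C, 5% CO2, seeded at 0.5 × 10^5 cells/well and left 24 h. Exposed in serum-free DMEM for 24 h (concentrations listed as 0, 10, 25, 50 µM; elsewhere 0, 5, 25, 50 µM). MTT 0.1 mg/mL for 10 min at 37 °C in the dark. Formazan dissolved in Tris/Triton X-100, A570. Mean ± SE of ≥3 experiments in triplicate; reported as % of control.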

[17] = target: T1, Glycogen synthase kinase-3 beta; assay: Inhibition of okadaic acid-induced GSK-3beta-mediated tau hyperphosphorylation in human SH-SY5Y cells assessed as increase in cell viability pre-incubated for 1 hr before okadaic acid stimulation for 24 hrs by MTT assay; format: cell-based
Outline: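 SH-SY5Y cells grown in DMEM with 10% FBS, seeded at 60000 per well and used 48 h later. Compound given 1 h before 30nM okadaic acid, then 24 h incubation. Viability by MTT, 0.5mg/mL for at least 4 h, formazan dissolved in DMSO, absorbance at 595 nm. Expressed relative to control (=100); n=6 from three independent experiments.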
Target sequence in this assay (P49841 whole entry, looked up): as the sequence (P49841 whole entry) above

[18] = target: T1, Glycogen synthase kinase-3 beta; assay: Competitive inhibition of GSK3beta (unknown origin) at 10 uM using fixed level of GS-2 peptide substrate and varying ATP levels incubated for 30 mins by kinase-Glo luminescent assay
Outline: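 Human recombinant GSK-3β, 20 ng per reaction, in HEPES pH 7.5 buffer with EDTA, EGTA and Mg acetate. GS-2 prephosphorylated peptide held at 25 µM; ATP varied from 1 to 50 µM along with inhibitor level. 30 min at 30 °C, then Kinase-Glo luminescence read after 10 min. Lineweaver–Burk double-reciprocal analysis; means of two experiments, each run in triplicate.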
Target sequence in this assay (P49841 whole entry, looked up): as the sequence (P49841 whole entry) above

[19] = Inhibition of AcPHF6 peptide aggregation in pH 7.4 phosphate buffer at 20 uM by CD Spectroscopy
[20] = target: T1, Glycogen synthase kinase-3 beta; assay: Reversible inhibition of GSK3beta (unknown origin) pre-incubated for 30 mins followed by 100 fold dilution into buffer containing ULight-GS (Ser641/pSer657) peptide substrate and cofactors by TR-FRET assay based jump-dilution assay
Target sequence in this assay (P49841 whole entry, looked up): as the sequence (P49841 whole entry) above

- IC50 [1]: 5.5 µM
- inhibition [2]: inactive
- inhibition [4]: inactive
- Papp at 2.5 h [5]: > 30.7 nm/s
- inhibition [6]: Active
- inhibition [8]: 30%
- inhibition [9]: inactive
- inhibition [10]: inactive
- IC50 [11]: 0.89 µM
- inhibition [12]: 35%
- inhibition [13]: Active
- inhibition [14]: > 50%
- inhibition [15]: 100%
- inhibition [18]: Active
- inhibition [19]: Active
- inhibition [20]: Active
Structure (SMILES): COc1ccc2c(c1)c(/C=C1\SC(=O)NC1=O)cn2C
- Activity [3]: Non-Toxic
- Activity [7]: Toxic
- Activity [16]: Non-Toxic
- inhibition [17]: Active
